ChEMBL document CHEMBL1914294, “Synthesis, molecular modeling and preliminary biological evaluation of a set of 3-acetyl-2,5-disubstituted-2,3-dihydro-1,3,4-oxadiazole as potential antibacterial, anti-Trypanosoma cruzi and antifungal agents” (Bioorg Med Chem, 2011)
Converted amounts (≈) assume the structure as drawn.

Experiments:
[1] = test system: Staphylococcus aureus; test: Antibacterial activity against Staphylococcus aureus ATCC 25923 after 18 hrs; format: functional; conditions: ATCC 25923, 18 h
Outline: (§1)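 Twofold serial dilutions in Tryptic Soy Broth, 0.1 to 80 µg/mL; stocks in DMSO/TSB 1:10 v/v. Inoculum adjusted to 0.5 McFarland, then diluted in sterile saline and TSB. Incubated 35 °C for 18 h. MIC taken as the lowest concentration with no visible growth. Triplicate.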

[2] = test system: Staphylococcus aureus; test: Antibacterial activity against multidrug-resistant Staphylococcus aureus 3SP/R33 after 18 hrs; format: functional; conditions: 3SP/R33, 18 h
Outline: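 Twofold serial dilutions in Tryptic Soy Broth, 0.1 to 80 µg/mL. Stocks prepared in DMSO/TSB 1:10 v/v. Inoculum was adjusted to 0.5 McFarland, then diluted in sterile saline and TSB. Plates were incubated at 35 °C for 18 h. MIC taken as the lowest concentration with no visible growth. Readings at 24 and 48 h served as sterility control. Run in triplicate.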

[3] = test system: Staphylococcus aureus; test: Antibacterial activity against vancomycin-intermediate Staphylococcus aureus VISA3 after 18 hrs; format: functional; conditions: VISA3, 18 h; outline: as §1
[4] = test system: Trypanosoma cruzi; test: Antitrypanosomal activity against epimastigote form of Trypanosoma cruzi Y after 5 days by spectrophotometer analysis; format: functional, organism-based; conditions: 120 h
Outline: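 Stationary-phase epimastigotes from a 10-day, 28 °C culture were set at 2.0 × 10^6 parasites/mL in LIT medium. Compounds in DMSO were diluted into LIT at 1.25–40.0 µM and incubated 5 days at 28 °C. A580 on days 0 and 5 gave % growth inhibition against untreated cultures. IC50 came from dose–response curves (≥4 concentrations). Triplicate; benznidazole reference.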

[5] = test system: Candida albicans; test: Antifungal activity against Candida albicans ATCC 537Y after 48 hrs by serial dilution method; format: functional
Outline: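 Broth microdilution following CLSI M27-A2, adapted for higher sensitivity. Stocks made in RPMI 1640 with 20% DMSO. Serial dilutions inoculated with C. albicans in RPMI 1640 at 10^3–10^5 CFU/mL final, incubated 35 °C for 48 h. MIC is the lowest concentration giving prominent growth reduction. Wells above 5% v/v DMSO were discarded. Triplicate; fluconazole reference.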

Row | Compound | MIC [1] [µg/mL] | MIC [2] [µg/mL] | MIC [3] [µg/mL] | IC50 [4] [µM] | MIC [5] [µg/mL]
1 | CC(=O)N1N=C(c2ccccc2)OC1c1ccc([N+](=O)[O-])s1 (stereo not given) | 2.46 (≈ 7.75 µM) | 1.25 (≈ 3.94 µM) | 0.63 (≈ 1.99 µM) | 10.2 | 
2 | CC(=O)N1N=C(c2ccc(Cl)cc2)OC1c1ccc([N+](=O)[O-])s1 (stereo not given) | 1.97 (≈ 5.6 µM) | 1.25 (≈ 3.55 µM) | 2.5 (≈ 7.11 µM) | 10.8 | 4.25 (≈ 12.1 µM)
3 | CC(=O)N1N=C(c2ccc(Br)cc2)OC1c1ccc([N+](=O)[O-])s1 (stereo not given) | 2.66 (≈ 6.71 µM) | 1.25 (≈ 3.15 µM) | 2.5 (≈ 6.31 µM) | 10.2 | 
4 | CC(=O)N1N=C(c2ccc(I)cc2)OC1c1ccc([N+](=O)[O-])s1 (stereo not given) | 2.87 (≈ 6.48 µM) | 1.25 (≈ 2.82 µM) | 2.5 (≈ 5.64 µM) | 12.1 | 
5 | CC(=O)N1N=C(c2ccc(C(F)(F)F)cc2)OC1c1ccc([N+](=O)[O-])s1 (stereo not given) | 2.62 (≈ 6.8 µM) | 1.25 (≈ 3.24 µM) | 2.5 (≈ 6.49 µM) | 14.2 | 7.2 (≈ 18.7 µM)
6 | CC(=O)N1N=C(c2ccc(C)cc2)OC1c1ccc([N+](=O)[O-])s1 (stereo not given) | 2.62 (≈ 7.91 µM) | 1.25 (≈ 3.77 µM) | 2.5 (≈ 7.54 µM) | 11.5 | 2.95 (≈ 8.9 µM)
7 | CCc1ccc(C2=NN(C(C)=O)C(c3ccc([N+](=O)[O-])s3)O2)cc1 (stereo not given) | 2.69 (≈ 7.79 µM) | 1.25 (≈ 3.62 µM) | 2.5 (≈ 7.24 µM) | 10.7 | 
8 | CCCc1ccc(C2=NN(C(C)=O)C(c3ccc([N+](=O)[O-])s3)O2)cc1 (stereo not given) | 3.28 (≈ 9.13 µM) | 1.25 (≈ 3.48 µM) | 1.25 (≈ 3.48 µM) | 9.9 | 
9 | COc1ccc(C2=NN(C(C)=O)C(c3ccc([N+](=O)[O-])s3)O2)cc1 (stereo not given) | 2.23 (≈ 6.42 µM) | 1.25 (≈ 3.6 µM) | 0.63 (≈ 1.81 µM) | 10.7 | 
10 | CCOc1ccc(C2=NN(C(C)=O)C(c3ccc([N+](=O)[O-])s3)O2)cc1 (stereo not given) | 2.36 (≈ 6.53 µM) | 1.25 (≈ 3.46 µM) | 2.5 (≈ 6.92 µM) | 26.6 | 5.83 (≈ 16.1 µM)
11 | CCCOc1ccc(C2=NN(C(C)=O)C(c3ccc([N+](=O)[O-])s3)O2)cc1 (stereo not given) | 3.28 (≈ 8.74 µM) | 2.5 (≈ 6.66 µM) | 2.5 (≈ 6.66 µM) | 12.2 | 
12 | CCCCOc1ccc(C2=NN(C(C)=O)C(c3ccc([N+](=O)[O-])s3)O2)cc1 (stereo not given) | 1.25 (≈ 3.21 µM) | 1.25 (≈ 3.21 µM) | 5 (≈ 12.8 µM) | 11.5 | 6.78 (≈ 17.4 µM)
13 | CC(=O)N1N=C(c2ccc([N+](=O)[O-])cc2)OC1c1ccc([N+](=O)[O-])s1 (stereo not given) | 2.39 (≈ 6.6 µM) | 2.5 (≈ 6.9 µM) | 1.25 (≈ 3.45 µM) | 9.85 | 
14 | CC(=O)N1N=C(c2ccc(C#N)cc2)OC1c1ccc([N+](=O)[O-])s1 (stereo not given) | 2.66 (≈ 7.77 µM) | 1.25 (≈ 3.65 µM) | 0.63 (≈ 1.84 µM) | 8.19 | 
15 | COC(=O)c1ccc(C2=NN(C(C)=O)C(c3ccc([N+](=O)[O-])s3)O2)cc1 (stereo not given) | 2.95 (≈ 7.86 µM) | 1.25 (≈ 3.33 µM) | 0.63 (≈ 1.68 µM) | 7.91 | 
16 | CC1(C)S[C@@H]2[C@H](NC(=O)[C@H](N)c3ccccc3)C(=O)N2[C@H]1C(=O)O [AMPICILLIN] | 0.1 (≈ 0.286 µM) |  |  |  | 
17 | O=C(Cn1ccnc1[N+](=O)[O-])NCc1ccccc1 [BENZNIDAZOLE] |  |  |  | 20.8 | 
18 | O=C(N/N=C/c1ccc([N+](=O)[O-])o1)c1ccc(O)cc1 [NIFUROXAZIDE] | 5.9 (≈ 21.4 µM) |  | 5 (≈ 18.2 µM) | 120 | 
